M5 PAM – positive allosteric modulators of human muscarinic M5 receptor; P08912; CHO-K1 hM5, Fluo-8 calcium, ACh EC20 PAM; 0% = ACh EC20, 100% = ACh EC100; activation, % at 3 µM; actives 0.3% (n = 360,000); AID 624038;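 active = activation above the run cutoff, the mean activation of all test compounds plus 3 SD, cut at about 18% in these data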
Target sequence (P08912 whole entry, looked up): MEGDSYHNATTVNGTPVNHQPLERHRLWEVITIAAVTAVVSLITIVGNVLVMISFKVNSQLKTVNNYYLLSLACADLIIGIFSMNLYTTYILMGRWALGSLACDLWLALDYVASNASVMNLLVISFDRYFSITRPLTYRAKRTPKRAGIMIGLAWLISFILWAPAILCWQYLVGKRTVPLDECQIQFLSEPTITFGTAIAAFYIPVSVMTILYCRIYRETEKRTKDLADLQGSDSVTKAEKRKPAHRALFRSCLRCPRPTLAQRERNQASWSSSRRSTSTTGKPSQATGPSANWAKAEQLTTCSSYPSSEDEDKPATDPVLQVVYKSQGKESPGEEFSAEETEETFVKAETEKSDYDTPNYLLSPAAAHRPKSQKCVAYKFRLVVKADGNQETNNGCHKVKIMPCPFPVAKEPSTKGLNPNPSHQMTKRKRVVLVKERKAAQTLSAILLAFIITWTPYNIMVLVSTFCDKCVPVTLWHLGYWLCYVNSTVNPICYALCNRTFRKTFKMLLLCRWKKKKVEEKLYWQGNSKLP
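System: CHO-K1 hM5 cells. Reagent: acetylcholine, EC20 level. Compound dosing: single dose, 3 µM nominal final test concentration. Timing: Post-acetylcholine fluorescence recording 140 s. Detection: Fluo-8 calcium fluorescence. Read-out: % activation, ACh-normalized. Benchmarks: ACh EC20 and EC100 wells. Repeats: singlicate, one well per test compound.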
CHRM4 antagonist – CHRM4 antagonism in calcium assay | inhibition, % at 3 µM | CHO-hM4 cells, ACh EC80, Fluo-8 calcium fluorescence | AID 624125 | actives 0.73% (n = 360,000);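 active = inhibition above its plate's cutoff, the mean inhibition of sample wells plus 3 SD, cut at about 27% in these data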;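 note: 0% = acetylcholine EC80 with DMSO and 100% = DMSO without agonist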
CHRM4 PAM – positive allosteric modulators of human muscarinic M4 receptor; actives 0.4% (n = 360,000); activation, % at 3 µM; P08173; CHO-K1 hM4/Gqi5, Fluo-8 calcium fluorescence, ACh EC20; 0% = ACh EC20, 100% = maximal ACh;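 active = activation above its plate's cutoff, the mean activation of sample wells plus 3 SD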
M5 antag – CHRM5 antagonism in calcium assay; CHO-hM5 cells, Fluo-8 calcium fluorescence, ACh EC80; inhibition, % at 3 µM; actives 0.59% (n = 360,000);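 active = inhibition above a per-plate cutoff, the mean of that plate's test compounds plus 3 SD, cut at about 27% in these data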;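 note: 0% = acetylcholine EC80 with DMSO and 100% = DMSO without agonist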
M4 ag – agonists of human muscarinic M4 receptor (CHRM4) | actives 0.14% (n = 360,000) | P08173 | CHO-K1 hM4/Gqi5, Fluo-8 calcium fluorescence; vehicle 0%, full acetylcholine response 100% | AID 624127 | activation, % at 3 µM;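 active = activation above the run mean over all test wells plus 3 SD, cut at about 32% in these data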;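 note: peak over basal fluorescence ratio per well then scaled between controls; 0% = DMSO wells and 100% = acetylcholine at EC100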
M5 ag – CHRM5 agonism in calcium assay; P08912; CHO-K1 hM5 cells, Fluo-8 calcium fluorescence; 0% DMSO wells, 100% maximal acetylcholine response; activation, % at 3 µM; actives 0.19% (n = 360,000); AID 624037;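 active = activation above the run's mean over test compounds plus 3 SD, cut at about 23% in these data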;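 note: signal is peak over basal fluorescence ratio across the kinetic read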
* marks the source's active call; other numbers are inactive results. An excerpt weighted towards active compounds, which were near 1.8% of everything screened.

Screening COC(=O)c1[nH]c2c(c1C)C(=O)CC(c1cccs1)C2 (stereo unspecified) returned M5 PAM 0, CHRM4 antagonist 12, CHRM4 PAM 30*, M5 antag 5, M4 ag 10 and M5 ag -7.
Screening Cc1ccc(C(=O)CSC2=C(C#N)C(c3ccco3)CC(=O)N2)c(C)c1 (stereo unspecified) returned M5 PAM -13, CHRM4 antagonist 14, CHRM4 PAM -14, M5 antag 3, M4 ag 29 and M5 ag 47*.
For CCCCCCC[N+](CC)(CC)CCCCc1ccc(Cl)cc1 the results were M5 PAM -18, CHRM4 antagonist 38*, CHRM4 PAM -14, M5 antag 22, M4 ag 0 and M5 ag -2.
For Cc1ccnc(NS(=O)(=O)c2ccc(NS(=O)(=O)c3ccccc3)cc2)n1 the results were M5 PAM 23*, CHRM4 antagonist 6, CHRM4 PAM 7, M5 antag -6, M4 ag 1 and M5 ag 1.
COc1ccc(CNC2CCCc3ccccc32)cc1OC (stereo unspecified) was read as M5 PAM -2, CHRM4 antagonist -17, CHRM4 PAM 5, M5 antag -6, M4 ag 2 and M5 ag -3.
For C(=C\c1ccccc1)/CN1CCN(C(c2nnnn2Cc2ccccc2)C2CC2)CC1 (stereo unspecified) the results were M5 PAM -11, CHRM4 antagonist 5, CHRM4 PAM -13, M5 antag 3, M4 ag 8 and M5 ag -6.
For CCSc1nc(N)c(NC(=O)c2ccc(Br)o2)c(=O)[nH]1 the results were M5 PAM 1, CHRM4 antagonist 8, CHRM4 PAM -3, M5 antag 6, M4 ag 1 and M5 ag -3.
For Cc1ccc(NC(=O)CCC(=O)NNC(=O)COc2ccc([N+](=O)[O-])cc2)cc1C the results were M5 PAM 6, CHRM4 antagonist -6, CHRM4 PAM 18*, M5 antag -2, M4 ag 2 and M5 ag 1.
For Cc1ccc(CN2CCNC(=O)C2CC(=O)NC2CCCCCC2)cc1 (stereo unspecified) the results were M5 PAM 0, CHRM4 antagonist 0, CHRM4 PAM 2, M5 antag 15, M4 ag 0 and M5 ag -5.
For CCN(CC)CC#CCC(O)(c1ccccc1)c1ccccc1 the results were M5 PAM -35, CHRM4 antagonist 32*, CHRM4 PAM -25, M5 antag 29*, M4 ag 4 and M5 ag -16.
Screening COC(=O)c1cnc(Oc2c(Cl)cc(N)cc2Cl)cc1C(F)(F)F returned M5 PAM 19*, CHRM4 antagonist -5, CHRM4 PAM 7, M5 antag -17, M4 ag 0 and M5 ag 4.
Screening COC(=O)Nc1nncs1 returned M5 PAM 4, CHRM4 antagonist 0, CHRM4 PAM -9, M5 antag 0, M4 ag -1 and M5 ag 0.
`CC(=O)c1cnc(N2CCCCC2)nc1C` gave M5 PAM 18*, CHRM4 antagonist 31*, CHRM4 PAM 16, M5 antag -2, M4 ag 1 and M5 ag -1.
CCC(=O)c1ccccc1OCCCN1CCC(Cc2ccccc2)CC1 was read as M5 PAM -28, CHRM4 antagonist 42*, CHRM4 PAM -18, M5 antag 12, M4 ag 24 and M5 ag -11.
For Cc1ccccc1S(=O)(=O)NC(=NCc1ccc(F)cc1)c1ccccc1 the results were M5 PAM 1, CHRM4 antagonist 0, CHRM4 PAM 0, M5 antag 12, M4 ag 2 and M5 ag 1.

Assay outcomes deposited in PubChem by The Scripps Research Institute Molecular Screening Center.
